ChEMBL document CHEMBL4513216, “Probing the Open Global Health Chemical Diversity Library for Multistage-Active Starting Points for Next-Generation Antimalarials” (ACS Infect Dis, 2020)

Test: Toxicity liver stage against HepG2, at 10uM
Format: cell-based
Parameters: test concentration 10 uM, cell line HepG2-A16-CD81EGFP
Conditions: human, HepG2-A16-CD81EGFP cells; read-out: INHIBITION
Summary of the method: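 Uninfected HepG2-A16-CD81EGFP cells, 3 × 10^3 per well, 1536-well, plated on prespotted compound at 10 μM final, parasite-free screening media added to match infected plates; puromycin 10 μM positive, DMSO 0.5% negative; run in parallel with 48 h PbLuc assay at 37 °C, 5% CO2; viability by CellTiter-Glo luminescence, normalized to controls.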

Compound	cytotoxicity at 10 µM
CC(C)(C)n1ncc2c(=O)n(CC(=O)NCc3ccco3)cnc21	-1.6%
Cn1cc(S(=O)(=O)N(CC(F)(F)F)C2CC2)cc1C(N)=O	-5.02%
CC1(C)[C@H](Cc2cc(CN3CCCCC3)on2)C[C@@H]1NC(=O)C1CC1	-8.17%
CSCC[C@@H](CO)NC(=O)c1sc(-c2ccc(Cl)cc2)nc1C	6.45%
CNc1oc(-c2ccc(S(=O)(=O)N(C)C)o2)nc1C#N	-5.96%
Cn1cccc1C(O)CNS(=O)(=O)c1ccccc1Br (configuration not stated)	-11.1%
CC1NC(=O)COC12CCN(C(=O)Cc1ccsc1)CC2 (configuration not stated)	-5.73%
CO[C@H]1CN(C(=O)c2ccc[nH]2)[C@@H]2COC[C@H]12	-6.04%
CC(C)Nc1nc(N2CCCC2)nc2c1CN(S(C)(=O)=O)CC2	2.69%
N#Cc1cccc(CN2CCn3cc(CNC(=O)C4CCC4)nc3C2)c1	14%
CCN1C(=O)C2(CCOCC2)c2cc(NC(=O)c3cccn3C)ccc21	-2.13%
COc1cccc(-c2cnc(C3CCNCC3)cn2)c1	-30.4%
CCc1nnc(Nc2cccc(C3CCN(C(C)=O)CC3)n2)s1	0.579%
COc1cccc(OCC(=O)N2CCOc3ccncc32)c1	7.68%
CC(CN1CCOC1=O)NC(=O)c1cccc(Cl)c1Cl (configuration not stated)	-3.26%
CCC1(CC)CC(=O)N(CC(O)c2cccc(F)c2)C1=O (configuration not stated)	-3.43%
Cn1cc(CCCN2CCCC(c3cc(C(F)(F)F)[nH]n3)C2)cn1 (configuration not stated)	-2.59%
CN(CC(N)=O)CC1(c2ccc(Br)cc2)CC1	2.17%
CCCS(=O)(=O)CC(=O)Nc1ccsc1	-5.61%
COc1ccc(CNC(=O)CCn2cc(C)cn2)cc1C	-4.27%
COC(=O)N1CCCC(NC(=O)NCc2ccc(C)nc2)C1 (configuration not stated)	-4.73%

Compound	cytotoxicity at 10 µM
Clc1ccc(OCCNC2(c3ccc(Br)cc3)CCOCC2)cc1	2.67%
COc1ncccc1CNC(=O)c1cc(F)cc(Br)c1	-0.872%
Cc1nnc(NCC(c2cccs2)N2CCCC2)c(C#N)c1C (configuration not stated)	-4.94%
CCN(CC(=O)N(C)C)C(=O)c1nc(C)n(-c2ccccc2Cl)n1	7.3%
COC(=O)C1CN(CC(=O)Nc2cc(F)ccc2F)c2ccccc21 (configuration not stated)	8.32%
CCn1c(C)nnc1CN(C)C1CCN(Cc2ccccn2)C1 (configuration not stated)	1.8%
Cc1sc(C(=O)O)cc1S(=O)(=O)Nc1c(F)cccc1-n1cccn1	-1.37%
Cc1cn(CC(=O)NC2CCN(C(C)C)CC2)c2ccccc12	0.0531%
Cc1cc(NC(=O)N2CCCC2CN2CCOCC2)nn1C (configuration not stated)	1.63%
COCCS(=O)(=O)Nc1ccc(-n2nccc2C(F)(F)F)cc1	1.26%
CC(C)CNC(=O)CNC(=O)Nc1cccc(Cl)c1-n1cccn1	-2.45%
Cc1nnc(CN(C)C(=O)C(CC(C)C)N2CCCCC2=O)n1C (configuration not stated)	-1.88%
O=c1[nH]nc(CNc2ncc(Cl)cn2)[nH]1	-5.98%
COCCC(Cc1cccc(Br)c1)C(=O)N(C)C (configuration not stated)	13%
O=C1CCc2cc(C(=O)NCc3ccc(Cl)s3)ccc2N1	3.65%
CN(CC(=O)NC(C)(C)C)C(=O)C1CC(c2cccc(F)c2)=NO1 (configuration not stated)	19.5%
CS(=O)(=O)CCSCc1cccc2cccnc12	-6.64%
OC(COCc1cccs1)Cn1cc(Br)cn1 (configuration not stated)	1.91%
Cc1ccc(N(C)CC(O)COCc2ccccc2F)c(C)c1 (configuration not stated)	18%
CN1CCN(c2ccc(NC(=O)c3cccs3)c(C(F)(F)F)c2)CC1	3.94%
CCC(Nc1ccc(CCN2CCOCC2)cc1)C(N)=O (configuration not stated)	4.42%

Compound	cytotoxicity at 10 µM
CCN(Cc1ccc(Cl)s1)S(=O)(=O)CC	-1.11%
Cn1nc(C(=O)NCc2cccc(Cn3ccnc3)c2)ccc1=O	8.53%
COc1ccc(CN(C)c2ncc(S(N)(=O)=O)s2)c(OC)c1	-2.03%
CN(Cc1ccccc1F)C(=O)Cn1cc(NC(=O)C(C)(C)C)cn1	5.23%
Cc1nc2n(n1)CC(Nc1cc(C(F)(F)F)nc3ncnn13)CC2 (configuration not stated)	-1.27%
CCC(=O)Nc1ccc(C(C)NC(=O)COCCOC)cc1 (configuration not stated)	-7.71%
Cc1nc(CN2CCO[C@@H]3CN(C(=O)CC4CC4)CC[C@@H]3C2)cs1	3.79%
COC(=O)N1CCCCC1C(=O)N(C)Cc1cc(-c2cccnc2)no1 (configuration not stated)	0.83%
Cn1ccnc1CNc1nccc(-c2ncnn2C)n1	-6.47%
O=C(CCn1cccn1)N1CC[C@@H](c2ccc3ccccc3c2)[C@H](O)C1	2.03%
COCC(=O)N1CCCC(C(=O)NCc2cc(CC(C)C)on2)C1 (configuration not stated)	10.6%
O=C(CCN1CCCCO1)N1CCC(CO)(CCc2ccccc2)CC1	9.71%
Cc1ccc([C@H]2CN(C(=O)C3CCC3)C[C@@H]2N)o1	7.95%
CN1CCN2CCN(Cc3ccccc3Cn3cccn3)CC2C1 (configuration not stated)	-133%
COc1cc2[nH]c(=O)c(CN3CCCC(CO)C3)cc2c(OC)c1OC (configuration not stated)	-11.7%
CN1CSC[C@H]1C(=O)N1CCC(CCc2ccccc2)CC1	3.23%
CCCn1nccc1C(=O)N1CCN(C2CCc3ccccc3C2)CC1 (configuration not stated)	-130%
Cc1n[nH]c(C)c1CN1CC[C@@H]2[C@@H](CCC(=O)N2CCc2c[nH]cn2)C1	-3%
COC[C@]1(O)CCN(Cc2cnc(N(C)C)nc2)CC1(C)C	-5.03%
Cc1ccc(C)c(OCCN(C)C(=O)C2CCCN2C(N)=O)c1C (configuration not stated)	-1.01%
CC(=O)N[C@@H]1CN(Cc2nnc(-c3ccccc3)o2)C[C@H]1C(C)C	-0.598%

Compound	cytotoxicity at 10 µM
CNc1cc(C)nc(-c2cc(NCCO)nc3[nH]ccc23)n1	5.85%
CN1CCCC2(CCN(C(=O)CCn3cncn3)C2)C1=O (configuration not stated)	-11%
CCCc1cc(C(=O)N(C)Cc2cnc3ccccc3n2)n(C)n1	-19.3%
CC(NC(=O)CCc1cccs1)c1nnc2n1CCCCC2 (configuration not stated)	-7.59%
CC(C)c1noc(CN2CCN(C(=O)c3ccncc3F)CC2)n1	-10.9%
Cc1noc(C(C)N2CCN(CCN3CCCC3=O)CC2)n1 (configuration not stated)	-13.4%
Cc1cccc(-c2noc(CN3CCOCC3C)n2)c1 (configuration not stated)	-11.9%
CC(C)(C)c1noc(CCCC(=O)NCC2CCS(=O)(=O)C2)n1 (configuration not stated)	-15.4%
CC(Cn1cccn1)NCc1csc(-c2ncccn2)n1 (configuration not stated)	-14.7%
Fc1ccccc1OCCN1CCCCC1Cn1cncn1 (configuration not stated)	-18.9%
Cc1cnn(CC2CCCN2C(=O)c2ccc3nnc(C)n3c2)c1 (configuration not stated)	-8.11%
CC(=O)c1cccc(S(=O)(=O)N2CSCC2C(=O)NCC(F)(F)F)c1 (configuration not stated)	3.78%
Cc1ccc(-c2nc(CN3CCCC(Cn4cncn4)C3)no2)cc1 (configuration not stated)	-4.86%
CC(C)CN1CCn2c(COCc3cccnc3)nnc2C1	5.8%
Fc1ccccc1CN1C[C@H](OCC2CCOCC2)[C@H]2OCCC[C@H]21	-2.4%
O=C1[C@H]2CN(S(=O)(=O)c3ccccc3)C[C@H]2CN1Cc1cccnc1	-0.0837%
COc1ccccc1CN1CC[C@]2(C[C@H](OC)CO2)C1	-11.1%
Cn1cccc1C(=O)N1CCO[C@@H]2CN(Cc3nccs3)C[C@@H]2C1	-103%
Cn1ccc(C(=O)NC2CCC23CCN(Cc2cnn(C)c2)CC3)c1 (configuration not stated)	-146%
